Experiments:
PC-3 = assay: Antiproliferative activity against human PC3 cells assessed as reduction in cell viability incubated for 72 hrs by CCK8 assay; type: functional, cell-based; conditions: PC-3, 72 h
[1] = Antiproliferative activity against human MV-3 cells assessed as reduction in cell viability incubated for 72 hrs by CCK8 assay; type: functional, cell-based; conditions: MV-3, 72 h
BEL-7404 tumor cell line = assay: Antiproliferative activity against human Bel7404 cells assessed as reduction in cell viability incubated for 72 hrs by CCK8 assay; type: functional, cell-based; conditions: BEL-7404, 72 h
SK-HEP1 = assay: Antiproliferative activity against human SKHEP1 cells assessed as reduction in cell viability incubated for 72 hrs by CCK8 assay; type: functional, cell-based; conditions: SK-HEP1, 72 h
[2] = Antiproliferative activity against human SW579 cells assessed as reduction in cell viability incubated for 72 hrs by CCK8 assay; type: functional, cell-based; conditions: SW579, 72 h
HCT-116 [3] = assay: Induction of apoptosis in human HCT116 cells at 0.20 uM incubated for 24 hrs by annexin V-FITC and propidium iodide staining based flow cytometry (reference value: 0.86 %); type: functional
HCT-116 [4] = assay: Cell cycle arrest in human HCT116 cells assessed as accumulation in G1 phase at 4 nM incubated for 24 hrs by propidium iodide staining based flow cytometry (reference value: 45.18 %); type: functional
HCT-116 [5] = assay: Cell cycle arrest in human HCT116 cells assessed as accumulation in S phase at 4 nM incubated for 24 hrs by propidium iodide staining based flow cytometry (reference value: 42.31 %); type: functional
HCT-116 [6] = assay: Cell cycle arrest in human HCT116 cells assessed as accumulation in G1 phase at 12 nM incubated for 24 hrs by propidium iodide staining based flow cytometry (reference value: 45.18 %); type: functional
HCT-116 [7] = assay: Cell cycle arrest in human HCT116 cells assessed as accumulation in S phase at 36 nM incubated for 24 hrs by propidium iodide staining based flow cytometry (reference value: 42.31 %); type: functional
HCT-116 [8] = assay: Induction of apoptosis in human HCT116 cells incubated for 24 hrs by annexin V-FITC and propidium iodide staining based flow cytometry; type: functional, cell-based
HCT-116 [9] = assay: Antitumor activity against human HCT116 cells xenografted in mouse assessed as reduction in tumor growth at 4 mg/kg, ip bid for 21 days administration starting from 10 days after tumor cell implantation measured every 2 or 4 days till the end of the treatment period relative to control; type: functional; conditions: HCT-116, ip, read-out: TGI
Outline: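 HCT116 xenografts in nude mice; intraperitoneal dosing on 21 consecutive days; tumour growth inhibition (TGI) versus untreated control, with body weight recorded. n = 6 mice per group; mean ± SEM; significance by Student's t test versus control.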

[10] = molecular target: Histone-lysine N-methyltransferase EHMT2 (Homo sapiens) (UniProt Q96KQ7); assay: Inhibition of N-terminal GST-tagged recombinant human G9a (785 to 1210 residues) expressed in Escherichia coli cells using biotinylated histone H3 peptide as substrate at 5 uM incubated for 90 mins in presence of 1 uM SAM by AlphaScreen assay relative to control
[11] = molecular target: NAD-dependent protein deacetylase sirtuin-1 (Homo sapiens) (UniProt Q96EB6); assay: Inhibition of N-terminal His tagged recombinant human SIRT1 (193 to end residues) expressed in baculovirus infected Sf9 cells using HDAC substrate 1 as substrate at 5 uM incubated for 30 mins by fluorescence based analysis relative to control
[12] = molecular target: Poly [ADP-ribose] polymerase 1 (Homo sapiens) (UniProt P09874); assay: Inhibition of PARP1 (unknown origin) using biotin-NAD+, NAD+ and sIDNA as substrate at 5 uM incubated for 1 hr by ELISA relative to control
[13] = molecular target: Poly [ADP-ribose] polymerase 2 (Homo sapiens) (UniProt Q9UGN5); assay: Inhibition of PARP2 (unknown origin) using biotin-NAD+, NAD+ and sIDNA as substrate at 5 uM incubated for 1 hr by ELISA relative to control
[14] = molecular target: Protein mono-ADP-ribosyltransferase PARP15 (Homo sapiens) (UniProt Q460N3); assay: Inhibition of PARP15 (unknown origin) using biotin-NAD+, NAD+ and sIDNA as substrate at 5 uM incubated for 1 hr by ELISA relative to control
[15] = molecular target: Protein arginine N-methyltransferase 1 (Homo sapiens) (UniProt Q99873); assay: Inhibition of PRMT1 (unknown origin) using plate-coated histone as substrate at 5 uM incubated for 90 mins in presence of 0.5 uM SAM by AlphaScreen assay relative to control
[16] = molecular target: 72 kDa type IV collagenase (Homo sapiens) (UniProt P08253); assay: Inhibition of MMP2 (unknown origin) using Mca-PLGLDpaAR as substrate at 5 uM preincubated with enzyme for 2 hrs followed by incubation with substrate for 15 mins by fluorescence based analysis relative to control
[17] = molecular target: cAMP-dependent protein kinase catalytic subunit alpha (Homo sapiens) (UniProt P17612); assay: Inhibition of PKAC-alpha (unknown origin) using CREBtide as substrate at 5 uM incubated for 40 mins in presence of 10 uM ATP by kiase-Glo luminescence assay relative to control
[18] = molecular target: Serine/threonine-protein kinase PLK1 (Homo sapiens) (UniProt P53350); assay: Inhibition of PLK1 (unknown origin) using PLK1 peptide as substrate at 5 uM incubated for 40 mins in presence of 10 uM ATP by kiase-Glo luminescence assay relative to control
[19] = molecular target: Focal adhesion kinase 1 (Homo sapiens) (UniProt Q05397); assay: Inhibition of FAK (unknown origin) using poly (Glu, Tyr) as substrate at 5 uM incubated for 40 mins in presence of 10 uM ATP by kiase-Glo luminescence assay relative to control
Homo sapiens = species: Homo sapiens; assay: Inhibition of PDE4A1A (unknown origin) using FAM-cAMP as substrate at 5 uM incubated for 1 hr by fluorescence polarization assay relative to control

Protein mono-ADP-ribosyltransferase PARP15 (Homo sapiens), sequence (Q460N3 whole entry): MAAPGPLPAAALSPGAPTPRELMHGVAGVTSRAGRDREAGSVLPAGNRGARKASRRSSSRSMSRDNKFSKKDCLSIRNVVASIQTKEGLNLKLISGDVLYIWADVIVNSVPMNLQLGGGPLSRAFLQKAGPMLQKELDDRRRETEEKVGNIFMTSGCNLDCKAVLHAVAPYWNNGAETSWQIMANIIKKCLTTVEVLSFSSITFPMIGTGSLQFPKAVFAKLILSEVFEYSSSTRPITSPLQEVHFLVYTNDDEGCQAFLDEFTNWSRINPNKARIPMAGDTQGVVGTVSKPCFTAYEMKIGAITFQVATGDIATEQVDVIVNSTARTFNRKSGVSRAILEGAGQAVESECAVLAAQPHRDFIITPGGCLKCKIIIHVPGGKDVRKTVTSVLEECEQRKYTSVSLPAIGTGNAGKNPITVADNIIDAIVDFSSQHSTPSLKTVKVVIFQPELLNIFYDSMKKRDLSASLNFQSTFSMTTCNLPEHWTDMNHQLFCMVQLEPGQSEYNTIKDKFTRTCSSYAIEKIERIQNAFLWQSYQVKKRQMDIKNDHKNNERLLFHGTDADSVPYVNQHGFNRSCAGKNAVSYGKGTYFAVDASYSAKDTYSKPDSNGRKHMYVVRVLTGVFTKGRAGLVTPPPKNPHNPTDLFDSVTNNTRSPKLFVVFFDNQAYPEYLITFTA
Poly [ADP-ribose] polymerase 2 (Homo sapiens), sequence (Q9UGN5 whole entry): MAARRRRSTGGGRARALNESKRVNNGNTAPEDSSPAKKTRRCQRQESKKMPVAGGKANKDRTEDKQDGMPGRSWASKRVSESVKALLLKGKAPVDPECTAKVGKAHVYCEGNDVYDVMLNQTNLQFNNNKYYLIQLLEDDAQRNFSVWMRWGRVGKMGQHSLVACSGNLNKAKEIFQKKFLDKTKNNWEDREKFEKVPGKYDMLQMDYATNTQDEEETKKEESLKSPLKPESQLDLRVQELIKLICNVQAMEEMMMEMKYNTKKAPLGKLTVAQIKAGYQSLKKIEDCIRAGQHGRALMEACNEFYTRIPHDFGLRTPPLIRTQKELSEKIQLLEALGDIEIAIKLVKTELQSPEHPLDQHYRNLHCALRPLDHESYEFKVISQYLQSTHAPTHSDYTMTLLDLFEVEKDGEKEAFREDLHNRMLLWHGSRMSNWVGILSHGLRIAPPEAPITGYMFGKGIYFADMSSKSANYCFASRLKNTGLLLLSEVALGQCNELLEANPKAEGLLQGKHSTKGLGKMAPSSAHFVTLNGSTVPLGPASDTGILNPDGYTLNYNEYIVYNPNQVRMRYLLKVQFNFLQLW
Poly [ADP-ribose] polymerase 1 (Homo sapiens), sequence (P09874 whole entry): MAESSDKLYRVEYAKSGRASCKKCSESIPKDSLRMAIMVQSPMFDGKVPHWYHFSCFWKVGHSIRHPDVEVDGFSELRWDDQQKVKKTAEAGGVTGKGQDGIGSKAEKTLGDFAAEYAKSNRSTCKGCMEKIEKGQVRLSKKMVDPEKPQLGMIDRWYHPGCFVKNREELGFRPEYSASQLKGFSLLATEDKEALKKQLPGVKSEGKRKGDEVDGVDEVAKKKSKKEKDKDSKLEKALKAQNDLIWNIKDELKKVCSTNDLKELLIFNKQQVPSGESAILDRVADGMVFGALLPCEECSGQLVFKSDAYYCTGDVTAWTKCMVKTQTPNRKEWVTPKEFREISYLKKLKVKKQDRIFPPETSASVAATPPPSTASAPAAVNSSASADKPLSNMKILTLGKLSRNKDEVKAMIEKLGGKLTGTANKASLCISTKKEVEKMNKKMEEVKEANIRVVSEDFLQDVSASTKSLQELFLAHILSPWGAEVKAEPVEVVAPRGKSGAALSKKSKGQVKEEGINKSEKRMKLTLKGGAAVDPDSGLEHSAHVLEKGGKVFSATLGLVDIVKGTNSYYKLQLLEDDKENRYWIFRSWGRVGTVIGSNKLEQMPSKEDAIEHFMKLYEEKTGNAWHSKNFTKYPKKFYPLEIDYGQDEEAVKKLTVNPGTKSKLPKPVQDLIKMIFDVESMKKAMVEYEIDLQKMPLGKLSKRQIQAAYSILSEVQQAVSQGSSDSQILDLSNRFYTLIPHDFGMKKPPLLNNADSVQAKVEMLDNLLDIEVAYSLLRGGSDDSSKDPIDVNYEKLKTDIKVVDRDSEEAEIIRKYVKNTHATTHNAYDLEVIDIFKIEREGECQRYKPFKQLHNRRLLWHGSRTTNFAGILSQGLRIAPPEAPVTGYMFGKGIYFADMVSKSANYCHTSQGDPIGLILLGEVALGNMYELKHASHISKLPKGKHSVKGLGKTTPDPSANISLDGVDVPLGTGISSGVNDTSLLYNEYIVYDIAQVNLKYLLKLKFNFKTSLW
Serine/threonine-protein kinase PLK1 (Homo sapiens), sequence (P53350 whole entry): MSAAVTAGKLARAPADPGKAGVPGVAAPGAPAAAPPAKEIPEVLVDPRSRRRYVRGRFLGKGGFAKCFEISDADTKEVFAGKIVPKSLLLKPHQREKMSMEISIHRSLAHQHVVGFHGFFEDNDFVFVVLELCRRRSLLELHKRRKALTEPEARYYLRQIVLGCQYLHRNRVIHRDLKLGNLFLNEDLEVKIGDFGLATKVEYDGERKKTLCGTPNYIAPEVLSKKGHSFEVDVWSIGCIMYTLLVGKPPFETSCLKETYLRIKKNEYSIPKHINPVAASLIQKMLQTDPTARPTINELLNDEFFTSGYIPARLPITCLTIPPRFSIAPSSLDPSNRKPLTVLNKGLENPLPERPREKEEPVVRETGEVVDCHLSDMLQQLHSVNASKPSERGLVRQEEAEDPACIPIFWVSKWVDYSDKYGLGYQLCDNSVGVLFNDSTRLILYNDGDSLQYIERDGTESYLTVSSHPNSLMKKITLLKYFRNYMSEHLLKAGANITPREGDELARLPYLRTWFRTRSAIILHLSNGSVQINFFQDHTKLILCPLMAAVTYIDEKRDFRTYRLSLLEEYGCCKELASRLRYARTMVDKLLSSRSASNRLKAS
72 kDa type IV collagenase (Homo sapiens), sequence (P08253 110-660 limits assumed): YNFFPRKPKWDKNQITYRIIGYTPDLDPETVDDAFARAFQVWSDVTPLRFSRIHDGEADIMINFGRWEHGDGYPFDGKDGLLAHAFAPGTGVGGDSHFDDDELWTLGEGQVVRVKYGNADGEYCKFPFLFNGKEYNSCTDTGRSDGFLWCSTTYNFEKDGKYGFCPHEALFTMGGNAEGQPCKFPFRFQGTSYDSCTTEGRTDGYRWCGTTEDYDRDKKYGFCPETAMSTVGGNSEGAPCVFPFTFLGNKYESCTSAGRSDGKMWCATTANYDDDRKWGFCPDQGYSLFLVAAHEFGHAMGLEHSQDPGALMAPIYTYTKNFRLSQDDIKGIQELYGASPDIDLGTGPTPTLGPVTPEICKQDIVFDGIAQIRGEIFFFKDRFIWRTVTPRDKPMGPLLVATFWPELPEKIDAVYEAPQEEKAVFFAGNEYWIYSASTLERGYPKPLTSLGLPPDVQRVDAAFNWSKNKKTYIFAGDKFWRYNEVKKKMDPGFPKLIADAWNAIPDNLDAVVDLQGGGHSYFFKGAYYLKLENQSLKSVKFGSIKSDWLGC
Protein arginine N-methyltransferase 1 (Homo sapiens), sequence (Q99873 whole entry, looked up): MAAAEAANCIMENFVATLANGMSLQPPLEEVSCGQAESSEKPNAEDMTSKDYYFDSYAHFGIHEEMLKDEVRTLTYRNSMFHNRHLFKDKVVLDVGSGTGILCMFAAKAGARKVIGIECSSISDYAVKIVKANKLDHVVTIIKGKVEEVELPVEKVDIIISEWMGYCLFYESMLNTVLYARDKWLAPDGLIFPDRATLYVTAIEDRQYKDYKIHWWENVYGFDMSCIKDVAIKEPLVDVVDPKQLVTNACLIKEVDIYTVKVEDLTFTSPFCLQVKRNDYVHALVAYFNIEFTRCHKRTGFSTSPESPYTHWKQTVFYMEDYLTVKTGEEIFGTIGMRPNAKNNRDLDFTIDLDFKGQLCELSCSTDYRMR
NAD-dependent protein deacetylase sirtuin-1 (Homo sapiens), sequence (Q96EB6 whole entry): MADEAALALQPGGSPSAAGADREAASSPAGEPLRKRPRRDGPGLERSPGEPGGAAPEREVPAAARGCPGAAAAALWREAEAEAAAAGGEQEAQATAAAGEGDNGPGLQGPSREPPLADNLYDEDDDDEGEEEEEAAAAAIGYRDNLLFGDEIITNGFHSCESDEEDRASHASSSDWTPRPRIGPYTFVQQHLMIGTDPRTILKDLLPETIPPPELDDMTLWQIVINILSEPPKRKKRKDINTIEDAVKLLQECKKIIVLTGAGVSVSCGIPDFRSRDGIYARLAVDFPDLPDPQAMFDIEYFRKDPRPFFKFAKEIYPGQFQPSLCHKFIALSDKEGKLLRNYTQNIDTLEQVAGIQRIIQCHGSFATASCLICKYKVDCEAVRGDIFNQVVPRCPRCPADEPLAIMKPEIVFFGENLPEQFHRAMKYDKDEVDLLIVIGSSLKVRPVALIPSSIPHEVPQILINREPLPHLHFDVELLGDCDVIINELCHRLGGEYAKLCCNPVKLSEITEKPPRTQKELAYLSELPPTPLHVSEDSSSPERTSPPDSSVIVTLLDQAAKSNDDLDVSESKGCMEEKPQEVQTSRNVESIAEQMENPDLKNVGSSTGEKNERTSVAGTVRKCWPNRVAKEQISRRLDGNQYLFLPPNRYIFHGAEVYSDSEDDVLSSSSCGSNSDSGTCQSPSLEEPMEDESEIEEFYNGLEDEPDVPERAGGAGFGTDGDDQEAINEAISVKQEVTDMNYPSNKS

IC50 (PC-3): 300 nM | IC50 (BEL-7404 tumor cell line): 100 nM | IC50 (SK-HEP1): 1300 nM | inhibition [10]: < 20% | inhibition [11]: < 20% | inhibition [12]: < 20% | inhibition [13]: < 20% | inhibition [14]: < 20% | inhibition [15]: < 20% | inhibition [16]: < 20% | inhibition [17]: < 20% | inhibition [18]: < 20% | inhibition [19]: < 20% | inhibition (Homo sapiens): < 20%
Structure (SMILES): COc1ccc2c(c1)cc1n2CCN2C(=O)c3cc(F)ccc3N(C)C12 (stereo not drawn)
IC50 [1]: 400 nM | IC50 [2]: 6100 nM | Activity (HCT-116 [3]): 45.97% | Activity (HCT-116 [4]): 43.01% | Activity (HCT-116 [5]): 39.26% | Activity (HCT-116 [6]): 24.07% | Activity (HCT-116 [7]): 14.85% | Activity (HCT-116 [8]): Dose-dependent effect | inhibition in vivo at 4 mg/kg (HCT-116 [9]): 37%
